The text below walks through data of ChEMBL document CHEMBL4304755, “Diacetal Ditellurides as Highly Active and Selective Antiparasitic Agents toward Leishmania amazonensis” (ACS Med Chem Lett, 2019).

One data set has as its system Leishmania chagasi. As to the kind of experiment: Antileishmanial activity against amastigotes stage of Leishmania chagasi MHOM/BR/1972/LD infected in BALB/c mouse bone-marrow derived macrophages incubated for 3 days by hematoxylin-eosin staining based cell counting method. Type of data set: functional, organism-based. Particulars: 72 h.
Data set [1] deals with Leishmania amazonensis. As to the kind of experiment: Antileishmanial activity against promastigote stage of Leishmania amazonensis MHOM/BR/73/M2269 by erythrosine-B staining based Neubauer chamber based cell counting method. In kind it is functional, organism-based.
In data set [2] the test system is Leishmania amazonensis. Put plainly: Antileishmanial activity against promastigote stage of Leishmania amazonensis MHOM/BR/Josefa incubated for 72 hrs by XTT assay. Type of data set: functional, organism-based. The gist of the method:
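Promastigotes; IC50 is the concentration giving 50% growth inhibition. Values are mean ± SD of three separate experiments.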

Data set [3] in a line: Selectivity index, ratio of CC50 for mouse J774A1 cells to IC50 for promastigote stage of Leishmania amazonensis MHOM/BR/Josefa. As to conditions: read-out: Ratio CC50/IC50. In kind it is toxicity. An outline of the steps:
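SI is calculated as CC50 on J774A1 cells divided by the corresponding IC50 on promastigotes.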

Data set [4] concerns Leishmania amazonensis. Put plainly: Ratio of IC50 for miltefosine to IC50 for test compound for antileishmanial activity against promastigote stage of Leishmania amazonensis MHOM/BR/Josefa incubated for 72 hrs by XTT assay. In kind it is functional.
Data set [5] can be described thus: Cytotoxicity against BALB/c mouse peritoneal macrophages incubated for 48 hrs by MTT assay. Type of data set: cell-based, Peritoneal macrophage. The gist of the method: (§1)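 Intracellular amastigotes in macrophages and the matched macrophage cytotoxicity readout. Values are mean ± SD from three different experiments.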
In general terms: Tetrazolium dyes change colour on reduction, which living cells bring about.

The nature of data set [6]: Selectivity index, ratio of CC50 for BALB/c mouse peritoneal macrophage to IC50 for amastigotes stage of Leishmania amazonensis MHOM/BR/Josefa infected in BALB/c mouse peritoneal macrophage. Type of data set: toxicity. As to conditions: peritoneal macrophages, read-out: Ratio CC50/IC50.
Data set [7] concerns Leishmania amazonensis. As to the kind of experiment: Antileishmanial activity against amastigotes stage of Leishmania amazonensis MHOM/BR/Josefa infected in BALB/c mouse peritoneal macrophage incubated for 48 hrs by Giemsa staining based microscopic method. Type of data set: functional, organism-based. An outline of the steps: as §1

In general, IC50 refers to the concentration needed to halve the response being measured. One may read the CC50 as the concentration that lowers cell viability or growth by half.

`COc1ccc([Te]2(Cl)OC3(CCCCC3)/C2=C\Cl)cc1` (stereo unspecified) yielded an IC50 in the data set with Leishmania chagasi of 0.5 µM.

`CC[N+](CC)(CC)Cc1ccccc1.ClC1=C[Te-](Cl)(Cl)(Cl)OC1` gave an IC50 in the data set with Leishmania amazonensis [1] of 4 µM.

The molecule `CC1(c2cccc([Te][Te]c3cccc(C4(C)OCCO4)c3)c2)OCCO1` returned an IC50 in the data set on Leishmania amazonensis [2] of 0.9 µM. The selectivity ratio in data set [3] was 25. Besides, the “Ratio IC50” value in the data set on Leishmania amazonensis [4] worked out at 20.

The molecule `c1ccc([Te][Te]c2ccccc2)cc1` returned an IC50 in the data set on Leishmania amazonensis [2] of 1.4 µM. Further, the selectivity ratio in data set [3] amounted to 42.

On to `CC1(c2ccccc2[Te][Te]c2ccccc2C2(C)OCCO2)OCCO1`, for which the IC50 in the data set with Leishmania amazonensis [2] was found to be 8 µM. In addition, the selectivity ratio in data set [3] was 2. In addition, in the data set on Leishmania amazonensis [4], the “Ratio IC50” value worked out at 3.

`CC1(c2ccc([Te][Te]c3ccc(C4(C)OCCO4)cc3)cc2)OCCO1` showed a CC50 at 48 h in data set [5] of 8.3 µM. Also, the IC50 with Leishmania amazonensis [2] stood at 0.9 µM; in the data set on Leishmania amazonensis [7], 0.5 µM. Moreover, the values for the selectivity ratio in data set [3] and in data set [6] were 194 and 18, respectively. For the same molecule, the “Ratio IC50” value with Leishmania amazonensis [4] is given as 20.

In turn, `CCCCCCCCCCCCCCCCOP(=O)([O-])OCC[N+](C)(C)C` [MILTEFOSINE] yielded a CC50 at 48 h in data set [5] of 20.3 µM. Moreover, the IC50 with Leishmania amazonensis [2] turned out to be 20.7 µM; in the data set with Leishmania amazonensis [7] it was 1.7 µM. Moreover, the selectivity ratio in data set [3] amounted to 3; in data set [6], 12.
